Experimental findings from PMC13022283 (Scientific Reports, 2026) are described below.

As a reminder, the inhibition is the percentage by which the read-out fell short of the control. For orientation: IC50 means the concentration that inhibits the measured activity by half. A low value points to higher potency. By viability is commonly meant the share of living cells, or the viability signal relative to a control.

Data set [1] has as its target T1, h-NTPDase1 (Homo sapiens, UniProt P49961).
T1 sequence (P49961 1-510): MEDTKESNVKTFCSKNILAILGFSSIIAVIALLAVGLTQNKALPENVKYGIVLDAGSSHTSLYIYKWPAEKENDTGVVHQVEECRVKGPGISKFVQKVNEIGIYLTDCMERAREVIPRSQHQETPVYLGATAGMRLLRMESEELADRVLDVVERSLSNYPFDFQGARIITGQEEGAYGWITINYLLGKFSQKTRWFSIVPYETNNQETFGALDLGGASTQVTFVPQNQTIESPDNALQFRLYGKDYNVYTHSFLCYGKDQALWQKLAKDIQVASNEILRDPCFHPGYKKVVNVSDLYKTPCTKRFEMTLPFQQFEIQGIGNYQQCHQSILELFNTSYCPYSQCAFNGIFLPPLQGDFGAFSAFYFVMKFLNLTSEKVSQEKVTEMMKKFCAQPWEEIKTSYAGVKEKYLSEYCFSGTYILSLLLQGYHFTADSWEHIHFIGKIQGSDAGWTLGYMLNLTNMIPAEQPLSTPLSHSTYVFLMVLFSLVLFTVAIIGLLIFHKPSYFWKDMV
Briefly: h-NTPDase activity assay. In kind it is biochemical. Particulars: for inhibition at 100 µM: read-out: % Inhibition h-NTPDase1.

Data set [2] deals with T2, h-NTPDase3 (Homo sapiens, UniProt O75355).
T2 sequence (O75355 1-529): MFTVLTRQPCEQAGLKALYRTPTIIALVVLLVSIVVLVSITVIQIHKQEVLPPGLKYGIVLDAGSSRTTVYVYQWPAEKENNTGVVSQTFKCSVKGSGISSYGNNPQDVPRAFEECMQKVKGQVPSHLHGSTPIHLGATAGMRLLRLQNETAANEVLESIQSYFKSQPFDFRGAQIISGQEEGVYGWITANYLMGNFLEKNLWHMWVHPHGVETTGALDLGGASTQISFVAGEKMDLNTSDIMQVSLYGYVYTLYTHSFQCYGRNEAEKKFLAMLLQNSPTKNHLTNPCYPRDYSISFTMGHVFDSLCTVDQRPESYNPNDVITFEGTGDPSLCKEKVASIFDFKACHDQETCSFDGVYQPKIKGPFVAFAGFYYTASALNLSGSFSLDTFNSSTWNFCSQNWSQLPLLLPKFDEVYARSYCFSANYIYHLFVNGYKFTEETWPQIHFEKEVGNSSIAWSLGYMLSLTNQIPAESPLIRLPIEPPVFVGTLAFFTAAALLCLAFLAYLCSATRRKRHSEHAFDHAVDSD
Briefly: h-NTPDase activity assay. In kind it is biochemical. The following applies: for inhibition at 100 µM: read-out: % Inhibition h-NTPDase3. In a few lines: (§1)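 Human NTPDase1, -2, -3 or -8 came from COS-7 cells transfected with plasmids via Lipofectamine, harvested at 44–48 h, sonicated and cleared of nuclei, with protein measured by Bradford. Enzyme per well was 12, 37, 43 or 63 ng respectively. Compound (0.1 mM final) was pre-incubated 10 min at 37 °C in 50 mM Tris–HCl, 5 mM CaCl2, pH 7.4. The reaction was started with ATP (100 µM), run 15 min, and stopped with malachite green; Pi was read at 630 nm.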

Data set [3] concerns the target T3, h-NPP1 (Homo sapiens, UniProt P22413).
T3 sequence (P22413 1-925): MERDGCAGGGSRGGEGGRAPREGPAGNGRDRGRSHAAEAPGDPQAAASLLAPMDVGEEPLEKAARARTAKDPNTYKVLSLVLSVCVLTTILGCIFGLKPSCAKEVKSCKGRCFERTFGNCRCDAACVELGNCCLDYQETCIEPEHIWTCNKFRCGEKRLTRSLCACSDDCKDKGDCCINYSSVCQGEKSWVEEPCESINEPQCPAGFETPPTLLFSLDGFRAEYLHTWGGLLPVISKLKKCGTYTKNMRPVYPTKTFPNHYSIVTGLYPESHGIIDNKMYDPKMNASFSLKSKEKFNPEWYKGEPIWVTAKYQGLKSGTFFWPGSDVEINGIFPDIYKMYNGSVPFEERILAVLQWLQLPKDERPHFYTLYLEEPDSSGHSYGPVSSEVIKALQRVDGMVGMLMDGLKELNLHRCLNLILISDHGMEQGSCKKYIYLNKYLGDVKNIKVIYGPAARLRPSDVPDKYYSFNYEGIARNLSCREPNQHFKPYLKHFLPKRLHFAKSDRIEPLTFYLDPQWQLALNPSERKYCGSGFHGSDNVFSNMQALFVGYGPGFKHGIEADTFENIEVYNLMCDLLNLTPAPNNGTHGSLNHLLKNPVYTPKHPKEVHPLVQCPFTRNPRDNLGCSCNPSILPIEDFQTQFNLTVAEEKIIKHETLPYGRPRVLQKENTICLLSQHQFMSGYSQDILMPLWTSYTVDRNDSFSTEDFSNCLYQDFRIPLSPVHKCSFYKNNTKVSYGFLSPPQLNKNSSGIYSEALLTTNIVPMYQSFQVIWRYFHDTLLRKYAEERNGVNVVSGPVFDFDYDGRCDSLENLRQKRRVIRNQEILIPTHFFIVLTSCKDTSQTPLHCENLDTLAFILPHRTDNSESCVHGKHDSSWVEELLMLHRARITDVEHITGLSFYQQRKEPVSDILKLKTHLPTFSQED
Briefly: h-NPP1 activity assay. Format: biochemical. The following applies: for inhibition at 100 µM: read-out: % Inhibition h-NPP1.

Data set [4] has as its target T4, h-e5’NT (Homo sapiens, UniProt P21589).
T4 sequence (P21589 27-574): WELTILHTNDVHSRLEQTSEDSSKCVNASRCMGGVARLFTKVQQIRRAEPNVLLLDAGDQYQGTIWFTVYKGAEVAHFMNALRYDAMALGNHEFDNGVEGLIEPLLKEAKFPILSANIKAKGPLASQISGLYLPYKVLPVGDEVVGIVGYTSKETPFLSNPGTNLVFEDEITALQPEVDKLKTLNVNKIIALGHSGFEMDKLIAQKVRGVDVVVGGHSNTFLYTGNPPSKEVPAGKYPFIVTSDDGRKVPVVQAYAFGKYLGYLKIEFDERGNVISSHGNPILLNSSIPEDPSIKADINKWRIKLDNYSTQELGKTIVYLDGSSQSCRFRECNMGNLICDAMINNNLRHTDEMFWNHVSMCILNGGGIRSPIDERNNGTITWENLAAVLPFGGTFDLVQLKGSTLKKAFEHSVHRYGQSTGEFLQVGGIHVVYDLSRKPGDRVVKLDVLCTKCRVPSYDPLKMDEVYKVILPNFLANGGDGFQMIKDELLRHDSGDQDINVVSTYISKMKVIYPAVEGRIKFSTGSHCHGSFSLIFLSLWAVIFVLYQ
Briefly: h-e5’NT activity assay. Format: biochemical. The following applies: for inhibition at 100 µM: read-out: % Inhibition h-e5’NT. An outline of the steps: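 Human ecto-5′-nucleotidase from transfected COS-7 cells was pre-incubated 10 min at 37 °C with compound (0.1 mM final) in 50 mM Tris–HCl with MgCl₂ and CaCl₂, pH 7.4. The reaction was started with AMP (2 mM solution as added) and run 20 min at 37 °C. Released phosphate was detected with malachite green at 630 nm, in triplicate.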

Data set [5] can be described thus: MTT assay. In kind it is cell-based, human. The following applies: human, MCF-7 breast cancer cells, MCF-7, 100 μM; for cytotoxicity at 24 h, 100 µM: % Cytotoxicity ± SD; for viability at 24 h, 100 µM: % Viability. A general note: Tetrazolium dyes change colour on reduction, which living cells bring about.
Data set [6] relates to MCF-7 breast cancer cells. In words: MTT assay. In kind it is cell-based, human. Particulars: MCF-7, 100 μM, 24 h, 100 µM.
For data set [7], the system named is h-NTPDases. In words: h-NTPDase activity assay, all four isoenzymes. In kind it is biochemical, human. In a few lines: as §1
Data set [8] addresses T5, h-NTPDase2 (Homo sapiens, UniProt Q9Y5L3).
T5 sequence (Q9Y5L3 1-495): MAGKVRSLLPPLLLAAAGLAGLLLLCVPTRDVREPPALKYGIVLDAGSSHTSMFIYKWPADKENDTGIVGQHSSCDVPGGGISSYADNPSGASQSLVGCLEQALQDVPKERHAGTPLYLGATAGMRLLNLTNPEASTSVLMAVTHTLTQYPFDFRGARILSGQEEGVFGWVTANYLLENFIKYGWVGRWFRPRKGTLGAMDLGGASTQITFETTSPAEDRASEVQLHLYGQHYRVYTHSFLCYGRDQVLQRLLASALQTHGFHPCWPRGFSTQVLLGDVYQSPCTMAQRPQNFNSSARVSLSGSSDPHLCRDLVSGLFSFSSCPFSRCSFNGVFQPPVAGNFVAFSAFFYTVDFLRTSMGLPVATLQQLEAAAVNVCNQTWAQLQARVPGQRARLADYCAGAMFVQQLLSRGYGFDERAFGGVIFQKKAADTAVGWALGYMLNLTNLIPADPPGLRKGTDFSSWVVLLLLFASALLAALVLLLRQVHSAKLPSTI
Briefly: h-NTPDase activity assay. Format: biochemical. Particulars: for inhibition at 100 µM: read-out: % Inhibition h-NTPDase2.

Data set [9] has as its target T6, h-NTPDase8 (Homo sapiens, UniProt Q5MY95).
T6 sequence (Q5MY95 1-495): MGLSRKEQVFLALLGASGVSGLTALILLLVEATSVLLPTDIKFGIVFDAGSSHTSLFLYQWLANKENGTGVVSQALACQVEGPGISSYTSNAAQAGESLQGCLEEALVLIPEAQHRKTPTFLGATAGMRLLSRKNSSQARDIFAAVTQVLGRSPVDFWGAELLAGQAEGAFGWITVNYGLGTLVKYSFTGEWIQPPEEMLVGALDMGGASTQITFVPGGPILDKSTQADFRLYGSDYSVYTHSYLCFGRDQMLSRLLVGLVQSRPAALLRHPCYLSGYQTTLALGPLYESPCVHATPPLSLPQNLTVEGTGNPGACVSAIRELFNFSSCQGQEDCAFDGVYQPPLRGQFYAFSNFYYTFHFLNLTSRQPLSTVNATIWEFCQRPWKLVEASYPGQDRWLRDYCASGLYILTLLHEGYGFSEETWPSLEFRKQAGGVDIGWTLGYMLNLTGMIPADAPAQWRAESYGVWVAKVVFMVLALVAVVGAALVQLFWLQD
Briefly: h-NTPDase activity assay. Format: biochemical.

Data set [10] deals with h-NTPDase1, -2, -3, and -8 isoenzymes, h-NPP1, and h-e5′NT. In words: Enzymatic assays, all ectonucleotidases. In kind it is biochemical, human. The following applies: at 100 µM.

On to `O=C(NCc1ccc(Cl)cc1)c1ccc2ncccc2c1` [Compound 4a, N-(4-chlorobenzyl)quinoline-6-carboxamide], for which the inhibition at 100 µM is 37% in data set [1], 30.6% in data set [2], 67% in data set [3] and 67.9% in data set [4]. Besides, the IC50 was 0.23 ± 0.02 µM in data set [3] and 0.092 ± 0.02 µM in data set [4]. Besides, in data set [5], the cytotoxicity at 24 h, 100 µM came out at 37%. The same compound returned a viability at 24 h, 100 µM in data set [5] of 62.7%. Also, the “% Cytotoxicity ± SD” value in data set [6] is recorded as 37.3 ± 1.80%. For the same compound, the “activity against all four h-NTPDase isoenzymes” value (shortened to “activity”) in data set [7] is on record as “poor activity”.

Take `COc1ccc(CNC(=O)c2ccc3ncccc3c2)c(OC)c1` [Compound 4i, N-(2,4-dimethoxybenzyl)quinoline-6-carboxamide]: the inhibition at 100 µM was 19.5% in [1]; 39.6% in data set [8]; 25.1% in data set [2]; 29.8% in [9] (read-out: % Inhibition h-NTPDase8, at 100 µM); 54.9% in [4]. In data set [4], this compound registered an IC50 of 0.99 ± 0.13 µM. Further, the cytotoxicity at 24 h, 100 µM in [5] came out at 41.5 ± 0.31%. For the same compound, the viability at 24 h, 100 µM in [5] was found to be 58.5%. In addition, in data set [10], the “% inhibition for all enzymes except h-e5′NT” value is given as “less than 50%”. For the same compound, the “activity” value in data set [7] was “poor activity”.

Take `O=C(NCc1ccc(Cl)cc1Cl)c1ccc2ncccc2c1` [Compound 4j, N-(2,4-dichlorobenzyl)quinoline-6-carboxamide]: the inhibition at 100 µM was determined as 33.1% in data set [1]; 26.2% in data set [8]; 35.6% in [2]; 85.5% in [3]; 72.4% in data set [4]. For the same compound, the half-maximal inhibitory concentration (IC50) was found to be 13.5 ± 1.24 µM in data set [3] and 0.44 ± 0.07 µM in [4]. Further, in [5], the cytotoxicity at 24 h, 100 µM worked out at 55 ± 1.36%. Besides, the viability at 24 h, 100 µM in data set [5] is 43 to 45%. Moreover, the “% Viability” value in [6] came out at 45.0%. Also, in [7], the “activity” value is recorded as “poor activity”.

With `Nc1c(S(=O)(=O)O)cc(Nc2ccc(Nc3nc(Cl)nc(Nc4cccc(S(=O)(=O)O)c4)n3)c(S(=O)(=O)O)c2)c2c1C(=O)c1ccccc1C2=O` [Reactive blue 2, reference compound], the IC50 in data set [1] was 16.1 ± 1.02 µM; in data set [8], 24.1 ± 3.01 µM; in data set [2] it was 4.31 ± 0.41 µM; in data set [9], 101 ± 2.34 µM.

In data set [4], `Cc1ccc(C(=O)Nc2ccc(S(=O)(=O)O)c3cc(S(=O)(=O)O)cc(S(=O)(=O)O)c23)cc1NC(=O)c1cccc(NC(=O)Nc2cccc(C(=O)Nc3cc(C(=O)Nc4ccc(S(=O)(=O)O)c5cc(S(=O)(=O)O)cc(S(=O)(=O)O)c45)ccc3C)c2)c1` [Suramin, reference compound] showed an IC50 of 42.1 ± 7.8 µM.
